High-throughput results from PubChem.
A selection: hits, their analogues and other compounds. The true share with any hit is near 2.3%.
MEKK2mut PB1 HTS = signal of MEK5 binding to mutant human MEKK2 PB1 domain. bead flow cytometry, Alexa488-MEK5 binding to MEKK2 mutant. percent response, % at 10 µM. 290,000 compounds, 0.35% hits; in the data active means percent response above about 24%, passing the limit was not always enough
MEKK3 PB1 HTS = raises or lowers MEK5 binding to the human MEKK3 PB1 domain; binding response (% of control), % at 10 µM; bead-based flow cytometry, Alexa488-MEK5 binding to MEKK3; actives lie on both sides; 0 = blocked by unlabeled MEK5, 100 = vehicle; AID 1529; 290,000 compounds, 1.4% hits; Q99759;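 active means binding response more than 3 SD above or below the average of its plate-row segment, actives on both sides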;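 further: Alexa488 bead fluorescence after subtracting the streptavidin-only scavenger bead signal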
Arr AP2 block = inhibitors of human beta-arrestin and AP2 interaction; inhibition, % at 10 µM; 340,000 compounds, 0.31% hits; FITC-arrestin peptide / GST-AP2 beads, flow cytometry; AP2 beta2 appendage carries R879A mutation;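 active means inhibition above a set limit, near 3 SD of compounds lacking own fluorescence, cut at about 54% in these data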
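system = GST-tagged AP2 beta2-adaptin appendage (R879A) on 4 µm glutathione beads | reagent = FITC-labelled arrestin peptide probe, 50 nM final | schedule = compound with beads 12 min RT, then probe 1 h RT | signal = HyperCyt-sampled flow cytometry, FL1 channel, ex 488/em 535 nm | read-out = percent response from loss of bead-bound FITC fluorescence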
MEKK2 WT-MEK5 = raises or lowers MEK5 binding to wildtype human MEKK2 PB1 domain | Q9Y2U5 | bead flow cytometry, Alexa488-MEK5 binding to MEKK2 WT; actives lie on both sides | binding response (% of control), % at 10 µM | 290,000 compounds, 1.1% hits | AID 1531; in the data active means binding response below about 67% or above about 130%
Arr AP2 CP1 = inhibitors of human beta-arrestin and AP2 interaction. shares compounds with Arr AP2 block. GST-AP2 beads, FITC arrestin peptide binding, flow cytometry; GST-fused beta2-adaptin appendage, R879A mutant. inhibition, % at 10 µM. 1,300 compounds, 2% hits. AID 504908;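 active means inhibition above a set limit, roughly 3 SD of non-fluorescent compound noise, cut at about 38% in these data; inactive means inhibition at or below that limit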;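 further: loss of bead fluorescence from 50 nM FITC arrestin peptide bound to appendage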
Target sequence (P63010 whole entry, looked up, the tested form may be a part, one chain of several): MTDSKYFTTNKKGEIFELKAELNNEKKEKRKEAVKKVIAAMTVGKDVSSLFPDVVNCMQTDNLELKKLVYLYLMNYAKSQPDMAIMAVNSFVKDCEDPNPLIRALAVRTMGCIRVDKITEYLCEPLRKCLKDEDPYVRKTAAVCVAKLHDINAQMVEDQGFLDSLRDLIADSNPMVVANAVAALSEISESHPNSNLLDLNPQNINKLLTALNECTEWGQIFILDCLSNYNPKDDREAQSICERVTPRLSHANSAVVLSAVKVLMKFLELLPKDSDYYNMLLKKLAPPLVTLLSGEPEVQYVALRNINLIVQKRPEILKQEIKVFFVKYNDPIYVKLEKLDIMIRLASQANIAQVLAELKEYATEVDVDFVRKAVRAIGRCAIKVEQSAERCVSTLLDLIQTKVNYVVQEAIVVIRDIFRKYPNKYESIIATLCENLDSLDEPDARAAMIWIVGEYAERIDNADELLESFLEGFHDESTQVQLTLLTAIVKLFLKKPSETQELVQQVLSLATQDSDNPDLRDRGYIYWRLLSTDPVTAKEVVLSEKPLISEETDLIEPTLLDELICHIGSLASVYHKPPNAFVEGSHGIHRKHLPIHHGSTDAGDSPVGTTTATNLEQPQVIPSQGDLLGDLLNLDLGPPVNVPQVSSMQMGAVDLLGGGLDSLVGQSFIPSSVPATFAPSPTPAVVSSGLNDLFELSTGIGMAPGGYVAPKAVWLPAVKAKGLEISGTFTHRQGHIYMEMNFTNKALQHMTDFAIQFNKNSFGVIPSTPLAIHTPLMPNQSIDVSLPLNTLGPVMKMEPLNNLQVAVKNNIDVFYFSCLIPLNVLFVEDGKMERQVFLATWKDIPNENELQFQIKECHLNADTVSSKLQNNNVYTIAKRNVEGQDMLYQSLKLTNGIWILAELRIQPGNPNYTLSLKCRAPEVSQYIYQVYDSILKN
GST GSH counter = GST-GSH bead binding interference, counter-screen. shares compounds with Arr AP2 block. 1,300 compounds, 2% hits. inhibition, % at 10 µM. GST-fluorescein binding to GSH beads, fluorescence. AID 588338;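 active means inhibition above 50%, about 3 SD of the inhibition seen with non-fluorescent compounds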;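 further: fluorescein maleimide labelled GST captured on 4 micron glutathione beads; higher means more loss of bead fluorescence from quenching or blocked binding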
Large screens that a line does not name were inactive (follow-up assays come after a bar, where shown).

CCc1ccc2[nH]c(=O)c(CN(CCN(CC)CC)C(=S)NCc3ccco3)cc2c1	Arr AP2 block 55 | Arr AP2 CP1 inactive | GST GSH counter inactive
O=C(COc1coc(CN2CCc3ccccc3C2)cc1=O)Nc1ccc(F)cc1F	none (no result: MEKK2mut PB1 HTS, MEKK3 PB1 HTS, MEKK2 WT-MEK5)
CC(=O)N1N=C(c2ccc(Br)cc2)CC1c1cn(C)c2ccccc12 (configuration not stated)	Arr AP2 block 55 | Arr AP2 CP1 inactive
Cc1ccc(N2C(=O)CC(Sc3nc4ccccc4o3)C2=O)cc1Cl (configuration not stated)	none
COc1ccc(S(=O)(=O)N2CCN(C)CC2)cc1NC(=O)c1ccccc1	none | Arr AP2 CP1 inactive | GST GSH counter inactive
COc1ccc2nc(Cl)c(/C=N/Nc3ccccn3)cc2c1	Arr AP2 block 59 | Arr AP2 CP1 inactive | GST GSH counter inactive
Cc1nc(NCCCN2CCOCC2)c2oc3ccccc3c2n1	none
CC(C)(C)C(=O)NCc1ccc(C(=O)CSc2nnc(-c3ccncc3)n2C2CC2)s1	Arr AP2 block 62 (no result: MEKK2mut PB1 HTS, MEKK3 PB1 HTS, MEKK2 WT-MEK5) | Arr AP2 CP1 inactive | GST GSH counter inactive
Cn1c2ccccc2c2ccc3c(c21)C(=O)C=CC3=O	Arr AP2 block 70 (no result: MEKK2mut PB1 HTS, MEKK3 PB1 HTS, MEKK2 WT-MEK5) | Arr AP2 CP1 55 | GST GSH counter inactive
Cc1cccc[n+]1CC(=O)c1ccc([N+](=O)[O-])cc1	none (no result: MEKK2mut PB1 HTS, MEKK3 PB1 HTS, MEKK2 WT-MEK5)
Cc1cc(=O)n2nc(N3CCC(C(=O)NCc4ccccc4Cl)CC3)sc2n1	none
CCOc1ccc(/C=N/NC(=O)C(=O)NCc2ccco2)cc1	Arr AP2 block 102 | Arr AP2 CP1 inactive | GST GSH counter inactive
CCN1CCN(Cc2ccc(NC(=O)c3ccc(C)c(NC(=O)c4ccc5n[nH]nc5c4)c3)cc2C(F)(F)F)CC1	none
CCOC(=O)c1nc2cc3n(c(CC(C)C)c-2c1C)CC(C)=C3C	none
Cc1cc(=O)[nH]c(-c2cccnc2)n1	Arr AP2 block 63 | Arr AP2 CP1 inactive | GST GSH counter inactive
COc1ccc(CNC(=O)C[C@H]2C[C@H](C(=O)N(C(C)C)C(C)C)[C@@]3(C)c4[nH]c5cc(-c6ccco6)ccc5c4CCN3C2=O)cc1OC	none (no result: MEKK2mut PB1 HTS, MEKK3 PB1 HTS, MEKK2 WT-MEK5)
CCOc1ccccc1C(=O)Nc1cc2c(cc1N1CCCC1)n(CC)c(=O)n2CC	none | Arr AP2 CP1 inactive | GST GSH counter inactive
